The source made the active and inactive calls. The calls are words filed in the database; no cut-off is given here.
What was measured:
[1] = molecular target: T1, Pituitary adenylate cyclase-activating polypeptide type I receptor (Homo sapiens, UniProt P41586); assay: Displacement of [125I]Ac-PACAP27 from human recombinant PAC1 receptor expressed in CHO cells by gamma- counter; assay type: cell-based
Target sequence in this assay (P41586 whole entry): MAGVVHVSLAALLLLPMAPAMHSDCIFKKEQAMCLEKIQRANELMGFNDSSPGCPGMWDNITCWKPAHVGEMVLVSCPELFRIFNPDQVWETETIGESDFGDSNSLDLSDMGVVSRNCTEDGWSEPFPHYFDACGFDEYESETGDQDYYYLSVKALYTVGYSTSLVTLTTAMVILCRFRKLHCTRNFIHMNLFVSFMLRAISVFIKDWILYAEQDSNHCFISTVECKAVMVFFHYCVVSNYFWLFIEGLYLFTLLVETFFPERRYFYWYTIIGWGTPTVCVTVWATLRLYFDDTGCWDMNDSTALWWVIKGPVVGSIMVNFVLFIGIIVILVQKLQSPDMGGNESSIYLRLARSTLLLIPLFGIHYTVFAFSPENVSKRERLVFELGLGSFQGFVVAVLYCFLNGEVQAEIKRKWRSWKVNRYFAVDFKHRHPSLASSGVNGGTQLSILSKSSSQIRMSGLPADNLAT

[2] = molecular target: T1, Pituitary adenylate cyclase-activating polypeptide type I receptor; assay: Agonist activity at human recombinant PAC1 receptor expressed in CHO cells assessed as PACAP38-induced calcium mobilization at 1 uM by FLIPR assay; assay type: functional, cell-based
Target sequence in this assay (P41586 whole entry): as above

[3] = molecular target: T1, Pituitary adenylate cyclase-activating polypeptide type I receptor; assay: Agonist activity at human recombinant PAC1 receptor expressed in CHO cells assessed as PACAP38-induced calcium mobilization at 1 uM by FLIPR assay relative to PACAP38; assay type: functional, cell-based
Target sequence in this assay (P41586 21-468 limits assumed): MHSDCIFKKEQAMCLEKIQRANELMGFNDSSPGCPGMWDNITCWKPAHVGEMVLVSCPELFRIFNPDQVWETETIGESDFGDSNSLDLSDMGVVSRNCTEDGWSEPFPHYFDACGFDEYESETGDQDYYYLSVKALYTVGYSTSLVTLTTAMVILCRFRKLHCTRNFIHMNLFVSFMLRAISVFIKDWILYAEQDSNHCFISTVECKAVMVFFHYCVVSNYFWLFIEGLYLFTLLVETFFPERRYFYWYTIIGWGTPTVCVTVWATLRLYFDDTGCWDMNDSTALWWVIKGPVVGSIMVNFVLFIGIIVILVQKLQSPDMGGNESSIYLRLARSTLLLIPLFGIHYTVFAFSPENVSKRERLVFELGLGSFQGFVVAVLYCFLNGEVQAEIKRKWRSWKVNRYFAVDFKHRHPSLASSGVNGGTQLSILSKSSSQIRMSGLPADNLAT

[4] = molecular target: T1, Pituitary adenylate cyclase-activating polypeptide type I receptor; assay: Antagonist activity at human recombinant PAC1 receptor expressed in CHO cells assessed as reduction in PACAP38-induced calcium mobilization at 10 uM by FLIPR assay; assay type: functional, cell-based
Outline: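 Fluo-4-loaded CHO cells stably expressing human PAC1 were exposed for 15 min to 10^-5 M peptide before reading. They were then challenged with 10^-6 M PACAP38, and the reduction in fluorescence calcium response was recorded (ex 480/em 525 nm, 150 s).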
Target sequence in this assay (P41586 21-468 limits assumed): as above

SMILES: CC[C@H](C)[C@H](NC(=O)CN(C)C(=O)[C@H](CC(=O)O)NC(=O)[C@H](CO)NC(=O)[C@@H](N)Cc1cnc[nH]1)C(=O)N[C@@H](Cc1ccccc1)C(=O)N[C@H](C(=O)N[C@@H](CC(=O)O)C(=O)N[C@@H](CO)C(=O)N[C@@H](Cc1ccc(O)cc1)C(=O)N[C@@H](CO)C(=O)N[C@@H](CCCNC(=N)N)C(=O)N[C@@H](Cc1ccc(O)cc1)C(=O)N[C@@H](CCCNC(=N)N)C(=O)N[C@@H](CCCCN)C(=O)N[C@@H](CCC(N)=O)C(=O)N[C@@H](CCSC)C(=O)N[C@@H](C)C(=O)N[C@H](C(=O)N[C@@H](CCCCN)C(=O)N[C@@H](CCCCN)C(=O)N[C@@H](Cc1ccc(O)cc1)C(=O)N[C@@H](CC(C)C)C(=O)N[C@@H](C)C(=O)N[C@@H](C)C(=O)N[C@H](C(=O)N[C@@H](CC(C)C)C(N)=O)C(C)C)C(C)C)[C@@H](C)O
- IC50 [1]: 308 nM
- EC50 [2]: Not Active
- Emax [3]: inactive
- Activity [4]: inactive
